ChEMBL document CHEMBL1148350, “Synthesis, biological activity, and three-dimensional quantitative structure-activity relationship model for a series of benzo[c]quinolizin-3-ones, nonsteroidal inhibitors of human steroid 5alpha-reductase 1” (J Med Chem, 2004)

Key:
[1] = Partition coefficient (logP); assay type: physicochemical; conditions: octanol/water
[2] = biological target: T1, 3-oxo-5-alpha-steroid 4-dehydrogenase 1 (Homo sapiens, UniProt P18405); test: Log of inhibitory concentration against human recombinant steroid 5-alpha-reductase type I in stably transfected chinese hamster ovary (CHO) 1827 cells using [3H]testosterone.
T1 sequence (P18405 whole entry): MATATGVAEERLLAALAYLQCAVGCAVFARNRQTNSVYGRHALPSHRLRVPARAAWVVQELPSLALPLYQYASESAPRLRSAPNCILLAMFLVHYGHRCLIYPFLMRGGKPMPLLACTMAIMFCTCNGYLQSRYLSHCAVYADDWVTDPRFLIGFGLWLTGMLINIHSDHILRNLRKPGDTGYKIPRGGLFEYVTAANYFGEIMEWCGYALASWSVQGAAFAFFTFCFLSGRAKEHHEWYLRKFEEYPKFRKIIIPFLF
Method in brief: (§1)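 Intact stably transfected CHO 1827 cells expressing human recombinant 5αR-1 were incubated 30 min with [3H]-testosterone at its Km (2 μM) plus inhibitor over 10^-9–10^-5 M. IC50 was obtained by four-parameter logistic fit. Finasteride served as reference inhibitor across repeated assays.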

[3] = biological target: T1, 3-oxo-5-alpha-steroid 4-dehydrogenase 1; test: Inhibitory concentration against human recombinant steroid 5-alpha-reductase type I in stably transfected chinese hamster ovary (CHO) 1827 cells using [3H]testosterone.; method in brief: as §1
[4] = biological target: T2, 3-oxo-5-alpha-steroid 4-dehydrogenase 2 (Homo sapiens, UniProt P31213); test: Inhibitory concentration against human recombinant steroid 5-alpha-reductase type 2 in stably transfected chinese hamster ovary 1827 cells using [3H]testosterone
T2 sequence (P31213 whole entry): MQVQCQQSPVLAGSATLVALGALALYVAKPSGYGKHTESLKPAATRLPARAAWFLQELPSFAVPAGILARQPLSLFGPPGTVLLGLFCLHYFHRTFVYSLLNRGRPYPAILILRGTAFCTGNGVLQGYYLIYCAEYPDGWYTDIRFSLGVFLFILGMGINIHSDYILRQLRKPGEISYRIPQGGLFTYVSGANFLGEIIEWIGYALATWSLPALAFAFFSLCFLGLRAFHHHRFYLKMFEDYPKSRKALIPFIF
Method in brief: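 Intact stably transfected CHO 1827 cells incubated 30 min with [3H]testosterone at its Km concentration plus inhibitor over 10^-9–10^-5 M. IC50 fitted by four-parameter logistic equation. Finasteride run as reference inhibitor to check interassay reproducibility.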

| SMILES | logP [1] | IC50 [2] [nM] | IC50 [3] [nM] | IC50 [4] [nM] |
| --- | --- | --- | --- | --- |
| O=C1C=C2CCc3ccccc3N2CC1 | 2.33 | – | – | – |
| CC1=C2CCc3cc(-c4cccs4)ccc3N2CCC1=O | 4.62 | 79.4 | 79 | – |
| C=Cc1ccc2c(c1)CCC1=C(C)C(=O)CCN12 | 3.57 | 21.4 | 21.6 | – |
| CC1=C2CCc3cc(/C=C/c4ccccc4)ccc3N2CCC1=O | 5.54 | 380 | 380 | – |
| CC1=C2CCc3cc(-c4cccnc4)ccc3N2CCC1=O | 3.35 | 170 | 170 | – |
| CC(C)(C)NC(=O)[C@H]1CC[C@H]2[C@@H]3CC[C@H]4NC(=O)C=C[C@]4(C)[C@H]3CC[C@]12C [FINASTERIDE] | – | – | – | 21 |
| CC1=C2CCc3cc(C(=O)Oc4ccc(C)cc4)ccc3N2CCC1=O | 4.05 | 1050 | 1050 | – |
| CC1=C2CCc3cc(OCc4ccccc4Cl)ccc3N2CCC1=O | 5.35 | 195 | 194 | – |
| CC1=C2CCc3cc(Br)ccc3N2CCC1=O | 3.88 | 8.13 | 8.1 | – |
| CC1=C2CCc3cc(OCc4ccc(Cl)cc4)ccc3N2CCC1=O | 5.35 | 93.3 | 92.9 | – |
| CC1=C2CCc3cc(OCc4ccc(C(F)(F)F)cc4)ccc3N2CCC1=O | 5.52 | 83.2 | 83.7 | – |
| CC1=C2CCc3cc(C(=O)OC(C)(C)C)ccc3N2CCC1=O | 4.37 | 1000 | 1000 | – |
| COC(=O)c1ccc2c(c1)CCC1=C(C)C(=O)CCN12 | 3.13 | 117 | 117 | – |
| CC1=C2CCc3cc(-c4ccccc4)ccc3N2CCC1=O | 4.74 | 129 | 128 | – |
| O=C1C=C2CCc3cc(Cl)ccc3N2CC1 | 3.22 | – | – | – |
| CC1=C2CCc3cc(C)ccc3N2CCC1=O | 3.35 | – | – | – |
| CC1=C2CCc3cc(C(=O)OC(C)C)ccc3N2CCC1=O | 3.97 | 724 | 731 | – |
| CC1=C2CCc3cc(OCc4ccccc4)ccc3N2CCC1=O | 4.64 | 112 | 111 | – |

| SMILES | logP [1] | IC50 [2] [nM] | IC50 [3] [nM] | IC50 [4] [nM] |
| --- | --- | --- | --- | --- |
| CC1=C2CCc3cc(/C=C\c4ccccc4)ccc3N2CCC1=O | 5.54 | 14.1 | 14.2 | – |
| CC1=C2CCc3cc(OCc4ccc(C(F)(F)F)cc4C(F)(F)F)ccc3N2CCC1=O | 6.41 | 148 | 149 | – |
| COC(=O)c1ccc(OC(=O)c2ccc3c(c2)CCC2=C(C)C(=O)CCN23)cc1 | 4.86 | 120 | 121 | – |
| CC1=C2CCc3cc(-c4ccco4)ccc3N2CCC1=O | 4.12 | 132 | 133 | – |
| CC1=C2CCc3ccccc3N2CCC1=O | 2.85 | – | – | – |
| CC1=C2CCc3cc(C#Cc4ccccc4)ccc3N2CCC1=O | 5.49 | 8.71 | 8.75 | – |
| CC1=C2CCc3cc(OCc4cc(C(F)(F)F)ccc4C(F)(F)F)ccc3N2CCC1=O | 6.41 | 389 | 393 | – |
| CC1=C2CCc3cc(C(=O)Oc4ccc(C(C)(C)C)cc4)ccc3N2CCC1=O | 6.47 | 562 | 560 | – |
| CC1=C2CCc3cc(OCc4cccc(Cl)c4)ccc3N2CCC1=O | 5.35 | 93.3 | 93 | – |
| CC1=C2CCc3cc(C(=O)Oc4ccccc4)ccc3N2CCC1=O | 4.64 | 933 | 942 | – |
| CC1=C2CCc3cc(Cl)ccc3N2CCC1=O | 3.73 | 5.62 | 5.8 | – |
| CCOC(=O)c1ccc2c(c1)CCC1=C(C)C(=O)CCN12 | 3.66 | 219 | 221 | – |
| CC1=C2CCc3cc(C(=O)OCc4ccccc4)ccc3N2CCC1=O | 4.96 | 97.7 | 96.8 | – |
| COC(=O)c1cccc(OC(=O)c2ccc3c(c2)CCC2=C(C)C(=O)CCN23)c1 | 4.86 | 955 | 965 | – |
| COc1ccc2c(c1)CCC1=C(C)C(=O)CCN12 | 2.87 | 182 | 178 | – |
| Cc1ccc2c(c1)CCC1=CC(=O)CCN12 | 2.83 | – | – | – |
| CCc1ccc2c(c1)CCC1=C(C)C(=O)CCN12 | 3.88 | 14.1 | 14 | – |
